Experimental data taken from paper PMC7332231 (Journal of the American Chemical Society, 2020).

Columns and labels:
DPP3 = target: T1, DPP3 (Homo sapiens, UniProt Q9NY33); test: peptidase substrate assay; format: biochemical
T1 sequence (Q9NY33 2-737): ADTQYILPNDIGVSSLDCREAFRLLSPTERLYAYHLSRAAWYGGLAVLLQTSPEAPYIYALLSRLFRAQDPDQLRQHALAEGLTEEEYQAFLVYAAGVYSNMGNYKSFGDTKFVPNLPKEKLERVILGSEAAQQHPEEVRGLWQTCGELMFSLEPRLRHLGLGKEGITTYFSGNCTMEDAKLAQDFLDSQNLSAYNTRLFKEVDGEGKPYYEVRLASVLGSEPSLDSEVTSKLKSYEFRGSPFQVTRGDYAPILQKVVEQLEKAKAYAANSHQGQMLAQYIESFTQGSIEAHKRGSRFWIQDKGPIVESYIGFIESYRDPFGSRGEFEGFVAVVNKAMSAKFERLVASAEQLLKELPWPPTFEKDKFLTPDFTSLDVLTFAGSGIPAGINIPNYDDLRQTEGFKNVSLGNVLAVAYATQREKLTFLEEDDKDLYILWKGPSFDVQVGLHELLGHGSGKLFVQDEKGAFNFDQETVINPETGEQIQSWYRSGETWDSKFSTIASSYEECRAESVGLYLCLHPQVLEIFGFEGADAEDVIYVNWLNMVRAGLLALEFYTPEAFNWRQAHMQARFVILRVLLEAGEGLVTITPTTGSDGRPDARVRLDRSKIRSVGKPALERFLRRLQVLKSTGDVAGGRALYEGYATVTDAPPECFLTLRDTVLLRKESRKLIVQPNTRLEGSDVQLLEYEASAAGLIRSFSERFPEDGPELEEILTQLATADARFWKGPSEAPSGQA
In short: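 Purified DPP3 was exposed to test compound over a concentration series, and its catalytic activity was read by a peptidase substrate assay. IC50 was reported with 95% confidence intervals; data are mean ± s.e.m. from n = 3 biologically independent experiments. Y417 engagement was measured by quantitative chemical proteomics with the HHS-482 probe on soluble proteome from HEK293T cells expressing recombinant human DPP3 (n = 2).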

YWHAE = target: T2, YWHAE (Homo sapiens, UniProt P62258); test: competitive SILAC chemical proteomics in DM93 soluble proteome; format: cell-based
T2 sequence (P62258 1-255): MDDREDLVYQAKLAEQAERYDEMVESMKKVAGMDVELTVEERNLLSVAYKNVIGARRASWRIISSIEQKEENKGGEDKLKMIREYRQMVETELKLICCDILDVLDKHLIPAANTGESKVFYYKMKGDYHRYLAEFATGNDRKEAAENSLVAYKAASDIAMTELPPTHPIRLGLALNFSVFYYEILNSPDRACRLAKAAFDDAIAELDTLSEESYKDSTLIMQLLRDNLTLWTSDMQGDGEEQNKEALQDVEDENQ

[1] = target: glutathione S-transferase Pi (GSTP1) (Homo sapiens, UniProt P09211); test: GSH substrate assay in recombinant GSTP1 lysates; format: biochemical
Chain of glutathione S-transferase Pi (GSTP1) (P09211 2-210): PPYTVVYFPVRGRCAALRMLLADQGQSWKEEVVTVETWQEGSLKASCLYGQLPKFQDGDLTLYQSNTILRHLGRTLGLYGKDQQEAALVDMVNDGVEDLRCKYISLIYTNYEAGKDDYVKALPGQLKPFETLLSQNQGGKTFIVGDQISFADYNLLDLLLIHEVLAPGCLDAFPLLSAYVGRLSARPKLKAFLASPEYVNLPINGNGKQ

IC50 (DPP3) [µM]	competitive SILAC chemical proteomics in DM93 soluble proteome (50 μM) (YWHAE)	IC50 [1] [µM]	Compound
17	> 6 SILAC ratio (SR)	–	COc1ccc(-c2ncn(S(=O)(=O)c3ccc(-c4ccccc4)cc3)n2)cc1 [JWB142]
–	–	16	O=S(=O)(c1ccc2ccccc2c1)n1cnc(-c2ccncc2)n1 [JWB198]
